Measured values: ChEMBL document CHEMBL1629649, “Multiple regulatory pathways associated with high-level ciprofloxacin and multidrug resistance in Salmonella enterica serovar enteritidis: involvement of RamA and other global regulators” (2009)
Converted amounts (≈) assume the structure as drawn. Residues, ends and D or L forms follow the SMILES beside them. *: point of attachment. βNA = c1ccc2cc(N*)ccc2c1

How the values were obtained:
[1] = tested on: Salmonella enterica subsp. enterica serovar Enteritidis; experiment: Inhibition of AcrAB-TolC efflux pump in Salmonella enterica serovar enteritidis isolate 58 assessed as fold increase in ciprofloxacin MIC relative to controlphenylalanine-arginine-beta-naphthylamide
[2] = tested on: Salmonella enterica subsp. enterica serovar Enteritidis; experiment: Inhibition of AcrAB-TolC efflux pump in Salmonella enterica serovar enteritidis isolate CUH60 assessed as fold increase in ciprofloxacin MIC relative to control
[3] = tested on: Salmonella enterica subsp. enterica serovar Enteritidis; experiment: Inhibition of AcrAB-TolC efflux pump in Salmonella enterica serovar enteritidis isolate 4931 assessed as fold increase in nalidixic acid MIC relative to control
[4] = tested on: Salmonella enterica subsp. enterica serovar Enteritidis; experiment: Inhibition of AcrAB-TolC efflux pump in Salmonella enterica serovar enteritidis isolate 54 assessed as fold increase in nalidixic acid MIC relative to control
[5] = tested on: Salmonella enterica subsp. enterica serovar Enteritidis; experiment: Inhibition of AcrAB-TolC efflux pump in Salmonella enterica serovar enteritidis isolate 104-cip assessed as fold increase in tetracycline MIC relative to control
[6] = tested on: Salmonella enterica subsp. enterica serovar Enteritidis; experiment: Inhibition of AcrAB-TolC efflux pump in Salmonella enterica serovar enteritidis isolate 104-cip assessed as fold increase in ampicillin MIC relative to control
[7] = tested on: Salmonella enterica subsp. enterica serovar Enteritidis; experiment: Inhibition of AcrAB-TolC efflux pump in Salmonella enterica serovar enteritidis isolate 54 assessed as fold increase in ciprofloxacin MIC relative to control
[8] = tested on: Salmonella enterica subsp. enterica serovar Enteritidis; experiment: Inhibition of AcrAB-TolC efflux pump in Salmonella enterica serovar enteritidis isolate 5408-cip assessed as fold increase in chloramphenicol MIC relative to control
[9] = tested on: Salmonella enterica subsp. enterica serovar Enteritidis; experiment: Inhibition of AcrAB-TolC efflux pump in Salmonella enterica serovar enteritidis isolate 5408 assessed as fold increase in tetracycline MIC relative to control
[10] = tested on: Salmonella enterica subsp. enterica serovar Enteritidis; experiment: Inhibition of AcrAB-TolC efflux pump in Salmonella enterica serovar enteritidis isolate CUH52 assessed as fold increase in ciprofloxacin MIC relative to control
[11] = tested on: Salmonella enterica subsp. enterica serovar Enteritidis; experiment: Inhibition of AcrAB-TolC efflux pump in Salmonella enterica serovar enteritidis isolate NCTC 13349 assessed as fold increase in nalidixic acid MIC relative to control
[12] = tested on: Salmonella enterica subsp. enterica serovar Enteritidis; experiment: Inhibition of AcrAB-TolC efflux pump in Salmonella enterica serovar enteritidis isolate 4931 assessed as fold increase in ciprofloxacin MIC relative to control
[13] = tested on: Salmonella enterica subsp. enterica serovar Enteritidis; experiment: Inhibition of AcrAB-TolC efflux pump in Salmonella enterica serovar enteritidis isolate 104 assessed as fold increase in chloramphenicol MIC relative to control
[14] = tested on: Salmonella enterica subsp. enterica serovar Enteritidis; experiment: Inhibition of AcrAB-TolC efflux pump in Salmonella enterica serovar enteritidis isolate 104 assessed as fold increase in trimethoprim-sulfamethoxazole MIC relative to control
[15] = tested on: Salmonella enterica subsp. enterica serovar Enteritidis; experiment: Inhibition of AcrAB-TolC efflux pump in Salmonella enterica serovar enteritidis isolate 104-cip assessed as fold increase in nalidixic acid MIC relative to control
[16] = tested on: Salmonella enterica subsp. enterica serovar Enteritidis; experiment: Inhibition of AcrAB-TolC efflux pump in Salmonella enterica serovar enteritidis isolate 5408 assessed as fold increase in ciprofloxacin MIC relative to control
[17] = tested on: Salmonella enterica subsp. enterica serovar Enteritidis; experiment: Inhibition of AcrAB-TolC efflux pump in Salmonella enterica serovar enteritidis isolate 104 assessed as fold increase in nalidixic acid MIC relative to control
[18] = tested on: Salmonella enterica subsp. enterica serovar Enteritidis; experiment: Inhibition of AcrAB-TolC efflux pump in Salmonella enterica serovar enteritidis isolate 5408-cip assessed as fold increase in nalidixic acid MIC relative to control
[19] = tested on: Salmonella enterica subsp. enterica serovar Enteritidis; experiment: Inhibition of AcrAB-TolC efflux pump in Salmonella enterica serovar enteritidis isolate 58 assessed as fold increase in nalidixic acid MIC relative to controlphenylalanine-arginine-beta-naphthylamide
[20] = tested on: Salmonella enterica subsp. enterica serovar Enteritidis; experiment: Inhibition of AcrAB-TolC efflux pump in Salmonella enterica serovar enteritidis isolate 104 assessed as fold increase in ciprofloxacin MIC relative to control
[21] = tested on: Salmonella enterica subsp. enterica serovar Enteritidis; experiment: Inhibition of AcrAB-TolC efflux pump in ciprofloxacin-resistant Salmonella enterica serovar enteritidis isolate CUH48 assessed as fold increase in nalidixic acid MIC relative to control
[22] = tested on: Salmonella enterica subsp. enterica serovar Enteritidis; experiment: Inhibition of AcrAB-TolC efflux pump in Salmonella enterica serovar enteritidis isolate 5408 assessed as fold increase in trimethoprim-sulfamethoxazole MIC relative to control
[23] = tested on: Salmonella enterica subsp. enterica serovar Enteritidis; experiment: Inhibition of AcrAB-TolC efflux pump in Salmonella enterica serovar enteritidis isolate 104 assessed as fold increase in ampicillin MIC relative to control
[24] = tested on: Salmonella enterica subsp. enterica serovar Enteritidis; experiment: Inhibition of AcrAB-TolC efflux pump in Salmonella enterica serovar enteritidis isolate 104 assessed as fold increase in tetracycline MIC relative to control
[25] = tested on: Salmonella enterica subsp. enterica serovar Enteritidis; experiment: Inhibition of AcrAB-TolC efflux pump in Salmonella enterica serovar enteritidis isolate 5408-cip assessed as fold increase in ciprofloxacin MIC relative to control
[26] = tested on: Salmonella enterica subsp. enterica serovar Enteritidis; experiment: Inhibition of AcrAB-TolC efflux pump in Salmonella enterica serovar enteritidis isolate 5408 assessed as fold increase in chloramphenicol MIC relative to control
[27] = tested on: Salmonella enterica subsp. enterica serovar Enteritidis; experiment: Inhibition of AcrAB-TolC efflux pump in Salmonella enterica serovar enteritidis isolate NCTC 13349 assessed as fold increase in ciprofloxacin MIC relative to control
[28] = tested on: Salmonella enterica subsp. enterica serovar Enteritidis; experiment: Inhibition of AcrAB-TolC efflux pump in Salmonella enterica serovar enteritidis isolate CUH52 assessed as fold increase in nalidixic acid MIC relative to control
[29] = tested on: Salmonella enterica subsp. enterica serovar Enteritidis; experiment: Inhibition of AcrAB-TolC efflux pump in Salmonella enterica serovar enteritidis isolate 5408 assessed as fold increase in ampicillin MIC relative to control
[30] = tested on: Salmonella enterica subsp. enterica serovar Enteritidis; experiment: Inhibition of AcrAB-TolC efflux pump in ciprofloxacin-resistant Salmonella enterica serovar enteritidis isolate CUH48 assessed as fold increase in ciprofloxacin MIC relative to control
[31] = tested on: Salmonella enterica subsp. enterica serovar Enteritidis; experiment: Inhibition of AcrAB-TolC efflux pump in Salmonella enterica serovar enteritidis isolate 51 assessed as fold increase in nalidixic acid MIC relative to control
[32] = tested on: Salmonella enterica subsp. enterica serovar Enteritidis; experiment: Inhibition of AcrAB-TolC efflux pump in Salmonella enterica serovar enteritidis isolate 5408 assessed as fold increase in nalidixic acid MIC relative to control
[33] = tested on: Salmonella enterica subsp. enterica serovar Enteritidis; experiment: Inhibition of AcrAB-TolC efflux pump in Salmonella enterica serovar enteritidis isolate 104-cip assessed as fold increase in trimethoprim-sulfamethoxazole MIC relative to control
[34] = tested on: Salmonella enterica subsp. enterica serovar Enteritidis; experiment: Inhibition of AcrAB-TolC efflux pump in Salmonella enterica serovar enteritidis isolate 5408-cip assessed as fold increase in ampicillin MIC relative to control
[35] = tested on: Salmonella enterica subsp. enterica serovar Enteritidis; experiment: Inhibition of AcrAB-TolC efflux pump in Salmonella enterica serovar enteritidis isolate 51 assessed as fold increase in ciprofloxacin MIC relative to control
[36] = tested on: Salmonella enterica subsp. enterica serovar Enteritidis; experiment: Inhibition of AcrAB-TolC efflux pump in Salmonella enterica serovar enteritidis isolate CUH60 assessed as fold increase in nalidixic acid MIC relative to control
[37] = tested on: Salmonella enterica subsp. enterica serovar Enteritidis; experiment: Inhibition of AcrAB-TolC efflux pump in Salmonella enterica serovar enteritidis isolate 5408-cip assessed as fold increase in tetracycline MIC relative to control
[38] = tested on: Salmonella enterica subsp. enterica serovar Enteritidis; experiment: Inhibition of AcrAB-TolC efflux pump in Salmonella enterica serovar enteritidis isolate 104-cip assessed as fold increase in chloramphenicol MIC relative to control
[39] = tested on: Salmonella enterica subsp. enterica serovar Enteritidis; experiment: Inhibition of AcrAB-TolC efflux pump in Salmonella enterica serovar enteritidis isolate 5408-cip assessed as fold increase in trimethoprim-sulfamethoxazole MIC relative to control
[40] = tested on: Salmonella enterica subsp. enterica serovar Enteritidis; experiment: Inhibition of AcrAB-TolC efflux pump in Salmonella enterica serovar enteritidis isolate 104-cip assessed as fold increase in ciprofloxacin MIC relative to control
[41] = tested on: Salmonella enteritidis; experiment: Antimicrobial activity against soxS::aph-deficient ciprofloxacin-resistant Salmonella enterica serovar enteritidis isolate 104-cip harboring gyrA D87Y,S83F mutant gene by Etest; format: functional, Salmonella enterica subsp. enterica serovar Enteritidis
Outline: (§1)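 Deletions (acrB, marA, soxS or ramA) were moved from SL1344 mutants into the isolates by P22 phage transduction. Transductants were selected on LB agar with 50 µg/ml kanamycin, and insertion of the kanamycin resistance gene was confirmed by PCR. MICs were then determined by Etest.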

[42] = tested on: Salmonella enteritidis; experiment: Antimicrobial activity against acrB::aph-deficient ciprofloxacin-resistant Salmonella enterica serovar enteritidis isolate 5408-cip harboring gyrA D87Y, gyrB E466D, parE V461G mutant gene by Etest; format: functional, Salmonella enterica subsp. enterica serovar Enteritidis; outline: as §1
[43] = tested on: Salmonella enteritidis; experiment: Antimicrobial activity against acrB::aph-deficient ciprofloxacin-resistant Salmonella enterica serovar enteritidis isolate 104-cip harboring gyrA D87Y,S83F mutant gene by Etest; format: functional, Salmonella enterica subsp. enterica serovar Enteritidis; outline: as §1
[44] = tested on: Salmonella enteritidis; experiment: Antimicrobial activity against ramA::aph-deficient ciprofloxacin-resistant Salmonella enterica serovar enteritidis isolate 5408-cip harboring gyrA D87Y, gyrB E466D, parE V461G mutant gene by Etest; format: functional, Salmonella enterica subsp. enterica serovar Enteritidis; outline: as §1
[45] = tested on: Salmonella enteritidis; experiment: Antimicrobial activity against Salmonella enterica serovar enteritidis isolate 5408 harboring gyrA D87Y mutant gene by Etest; format: functional, Salmonella enterica subsp. enterica serovar Enteritidis
[46] = tested on: Salmonella enteritidis; experiment: Antimicrobial activity against Salmonella enterica serovar enteritidis isolate 104-cip harboring gyrA D87Y,S83F mutant gene by Etest; format: functional, Salmonella enterica subsp. enterica serovar Enteritidis
[47] = tested on: Salmonella enteritidis; experiment: Antimicrobial activity against ciprofloxacin-resistant Salmonella enterica serovar enteritidis isolate 5408-cip harboring gyrA D87Y, gyrB E466D, parE V461G mutant gene by Etest; format: functional, Salmonella enterica subsp. enterica serovar Enteritidis
[48] = tested on: Salmonella enteritidis; experiment: Antimicrobial activity against marA::aph-deficient ciprofloxacin-resistant Salmonella enterica serovar enteritidis isolate 104-cip harboring gyrA D87Y,S83F mutant gene by Etest; format: functional, Salmonella enterica subsp. enterica serovar Enteritidis; outline: as §1
[49] = tested on: Salmonella enteritidis; experiment: Antimicrobial activity against Salmonella enterica serovar enteritidis isolate 104 harboring gyrA D87Y mutant gene by Etest; format: functional, Salmonella enterica subsp. enterica serovar Enteritidis

N=C(N)NCCC[C@H](NC(=O)[C@@H](N)Cc1ccccc1)C(=O)Nc1ccc2ccccc2c1 (H-Phe-Arg-βNA)
Activity [1]: 0.064 µg/mL
Activity [2]: 0.094 µg/mL
Activity [3]: 16 µg/mL
Activity [4]: 16 µg/mL
Activity [5]: 3 µg/mL
Activity [6]: 1 µg/mL
Activity [7]: 0.064 µg/mL
Activity [8]: 0.38 µg/mL
Activity [9]: 0.19 µg/mL
Activity [10]: 0.008 µg/mL
Activity [11]: 0.38 µg/mL
Activity [12]: 0.064 µg/mL
Activity [13]: 0.75 µg/mL
Activity [14]: 0.023 µg/mL
Activity [15]: 256 µg/mL
Activity [16]: 0.094 µg/mL
Activity [17]: 24 µg/mL
Activity [18]: 16 µg/mL
Activity [19]: 24 µg/mL
Activity [20]: 0.094 µg/mL
MIC [21]: 0.5 µg/mL (≈ 1.12 µM)
Activity [22]: 0.023 µg/mL
Activity [23]: 0.75 µg/mL
Activity [24]: 0.19 µg/mL
Activity [25]: 2 µg/mL
Activity [26]: 0.5 µg/mL
Activity [27]: 0.008 µg/mL
Activity [28]: 0.75 µg/mL
Activity [29]: 1 µg/mL
MIC [30]: 0.012 µg/mL
Activity [31]: 32 µg/mL
Activity [32]: 24 µg/mL
Activity [33]: 0.023 µg/mL
Activity [34]: 2 µg/mL
Activity [35]: 0.094 µg/mL
Activity [36]: 32 µg/mL
Activity [37]: 0.094 µg/mL
Activity [38]: 1 µg/mL
Activity [39]: 0.032 µg/mL
Activity [40]: 2 µg/mL

CC1(C)S[C@@H]2[C@H](NC(=O)[C@H](N)c3ccccc3)C(=O)N2[C@H]1C(=O)O [AMPICILLIN]
MIC [41]: 0.5 µg/mL (≈ 1.43 µM)
MIC [42]: 0.094 µg/mL (≈ 0.269 µM)
MIC [43]: 0.125 µg/mL (≈ 0.358 µM)
MIC [44]: 1 µg/mL (≈ 2.86 µM)
MIC [45]: 1 µg/mL (≈ 2.86 µM)
MIC [46]: 16 µg/mL (≈ 45.8 µM)
MIC [47]: 4 µg/mL (≈ 11.4 µM)
MIC [48]: 1.5 µg/mL (≈ 4.29 µM)
MIC [49]: 1 µg/mL (≈ 2.86 µM)

O=C(N[C@H](CO)[C@H](O)c1ccc([N+](=O)[O-])cc1)C(Cl)Cl [CHLORAMPHENICOL]
MIC [41]: 1.5 µg/mL (≈ 4.64 µM)
MIC [42]: 0.5 µg/mL (≈ 1.55 µM)
MIC [43]: 0.75 µg/mL (≈ 2.32 µM)
MIC [44]: 3 µg/mL (≈ 9.28 µM)
MIC [45]: 3 µg/mL (≈ 9.28 µM)
MIC [46]: 96 µg/mL (≈ 297 µM)
MIC [47]: 16 µg/mL (≈ 49.5 µM)
MIC [48]: 3 µg/mL (≈ 9.28 µM)
MIC [49]: 2 µg/mL (≈ 6.19 µM)
